Converted amounts (≈) assume the structure as drawn.
Legend:
Format in all cases: functional
Bacillus cereus = experiment: Antimicrobial activity against Bacillus cereus by broth microdilution method
Summary of the method: (§1)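 Bacteria were grown on MH agar at 37 °C for 24 h, then diluted to about 1 × 10^7 CFU/mL. Compounds were dissolved in DMSO. MIC was determined by broth microdilution as the lowest concentration with no growth by turbidity, with MTT absorbance read at 570 nm. Duplicates, repeated three times.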

Pseudomonas aeruginosa = experiment: Antimicrobial activity against Pseudomonas aeruginosa by broth microdilution method; summary of the method: as §1
Enterococcus faecalis = experiment: Antimicrobial activity against Enterococcus faecalis by broth microdilution method; summary of the method: as §1
Escherichia coli = experiment: Antimicrobial activity against Escherichia coli by broth microdilution method; summary of the method: as §1
Candida albicans = experiment: Antimicrobial activity against Candida albicans by broth microdilution method
Summary of the method: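 C. albicans was grown on PDA agar at 28 °C for 48 h, then diluted to about 1 × 10^7 CFU/mL. Compounds were dissolved in DMSO. MIC was determined by broth microdilution as the lowest concentration with no growth by turbidity, with MTT absorbance read at 570 nm. Duplicates, repeated three times.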

Staphylococcus aureus = experiment: Antimicrobial activity against Staphylococcus aureus by broth microdilution method; summary of the method: as §1

| MIC (Bacillus cereus) | MIC (Pseudomonas aeruginosa) | MIC (Enterococcus faecalis) | MIC (Escherichia coli) | MIC (Candida albicans) | MIC (Staphylococcus aureus) | SMILES |
| --- | --- | --- | --- | --- | --- | --- |
| 72.7 µM (≈ 32 µg/mL) | 36.3 µM (≈ 16 µg/mL) | 36.3 µM (≈ 16 µg/mL) | 36.3 µM (≈ 16 µg/mL) | 36.3 µM (≈ 16 µg/mL) | 72.7 µM (≈ 32 µg/mL) | C[C@H]1[C@H](C)CC[C@]2(C)CC=C3[C@](C)([C@H]12)[C@H]1O[C@H]1[C@@H]1[C@@]2(C)CC[C@H](O)C(C)(C)[C@@H]2CC[C@@]31C |
| 140 µM (≈ 64.5 µg/mL) | 140 µM (≈ 64.5 µg/mL) | 50 µM (≈ 23 µg/mL) | 140 µM (≈ 64.5 µg/mL) | 69.6 µM (≈ 32.1 µg/mL) | 69.6 µM (≈ 32.1 µg/mL) | C[C@@H]1CC[C@]2(C)CC[C@]3(C)[C@@](O)(CC[C@@H]4[C@@]5(C)CC[C@H](O)C(C)(C)[C@@H]5CC[C@]43C)[C@]2(O)[C@H]1C |
| 283 µM (≈ 125 µg/mL) | 283 µM (≈ 125 µg/mL) | 142 µM (≈ 63.1 µg/mL) | 142 µM (≈ 63.1 µg/mL) | 283 µM (≈ 125 µg/mL) | 70.1 µM (≈ 31 µg/mL) | C[C@H]1[C@H](C)CC[C@]2(CO)CC[C@]3(C)C(=CC[C@@H]4[C@@]5(C)CC[C@H](O)C(C)(C)[C@@H]5CC[C@]43C)[C@H]12 [UVAOL] |

The next lines start with the molecule.

| SMILES | MIC (Bacillus cereus) | MIC (Pseudomonas aeruginosa) | MIC (Enterococcus faecalis) | MIC (Escherichia coli) | MIC (Candida albicans) | MIC (Staphylococcus aureus) |
| --- | --- | --- | --- | --- | --- | --- |
| C[C@H]1[C@H](C)CC[C@]2(C)CC[C@]3(C)C(=C[C@@H](O)[C@@H]4[C@@]5(C)CCC(=O)C(C)(C)[C@@H]5CC[C@]43C)[C@H]12 | 70.4 µM (≈ 31 µg/mL) | 70.4 µM (≈ 31 µg/mL) | 35.2 µM (≈ 15.5 µg/mL) | 70.4 µM (≈ 31 µg/mL) | 70.4 µM (≈ 31 µg/mL) | 35.2 µM (≈ 15.5 µg/mL) |
| CO[C@@H]1C[C@@]2(C)[C@@H]3[C@@H](C)[C@H](C)CC[C@]3(C)CC[C@]2(C)C2=C1[C@@]1(C)CC[C@H](OC(C)=O)C(C)(C)[C@@H]1C[C@H]2O | 179 µM (≈ 92.1 µg/mL) | 44.7 µM (≈ 23 µg/mL) | 89.5 µM (≈ 46.1 µg/mL) | 89.5 µM (≈ 46.1 µg/mL) | 89.5 µM (≈ 46.1 µg/mL) | 89.5 µM (≈ 46.1 µg/mL) |
| C[C@H]1[C@H](C)CC[C@]2(C)CC[C@]3(C)C(=C[C@@H](O)[C@H]4[C@@]3(C)[C@H](O)C[C@@]35OO[C@@H](CC(=O)C3(C)C)[C@]45C)[C@H]12 | 63.8 µM (≈ 31.1 µg/mL) | 31.9 µM (≈ 15.5 µg/mL) | 31.9 µM (≈ 15.5 µg/mL) | 31.9 µM (≈ 15.5 µg/mL) | 31.9 µM (≈ 15.5 µg/mL) | 14.9 µM (≈ 7.25 µg/mL) |
| CC1COc2c(N3CCN(C)CC3)c(F)cc3c(=O)c(C(=O)O)cn1c23 (stereo unspecified) [OFLOXACIN] | 0.86 µM (≈ 0.311 µg/mL) | 0.43 µM (≈ 0.155 µg/mL) | 0.86 µM (≈ 0.311 µg/mL) | 0.43 µM (≈ 0.155 µg/mL) |  | 0.43 µM (≈ 0.155 µg/mL) |
